Measurements from different studies.
Protocols differ between the studies behind these lines. pEC50, pIC50, pKi: −log10 of the molar value.
BCHE: Cholinesterase (BCHE, Homo sapiens, UniProt P06276)
TPR: Trypanothione reductase (TPR, Trypanosoma cruzi, UniProt P28593)

The pEC50 of `CSCC[C@H](NC(=O)[C@H](CC(C)C)NC(=O)[C@H](Cc1cnc[nH]1)NC(=O)CNC(=O)[C@@H](NC(=O)[C@H](C)NC(=O)[C@H](Cc1c[nH]c2ccccc12)NC(=O)[C@H](CCC(N)=O)NC(=O)[C@H](CC(N)=O)NC(=O)CNC(=O)[C@H](CC(C)C)NC(=O)[C@H](CCCN=C(N)N)NC(=O)[C@H](CCC(N)=O)NC(=O)[C@@H]1CCC(=O)N1)C(C)C)C(N)=O` is reported as under 5.00 (Bombesin receptor subtype-3 (Brs3, Mus musculus, UniProt O54798); calcium signal, agonist, fluorescence).
For `Cc1cc(C)c2[nH]c(=O)c(CN(CCO)C(=S)Nc3ccc(N4CCOCC4)cc3)cc2c1`, the pEC50 was 5.51 (Beta-glucuronidase (uidA, Escherichia coli, UniProt P05804); enzyme activity, inhibitor).
`CNC(=O)[C@@]12C[C@@H]1[C@@H](n1cnc3c(NC)nc(C#Cc4ccc(Cl)s4)cc31)[C@H](O)[C@@H]2O` has a pKi of under 5.00 (Sodium-dependent noradrenaline transporter (SLC6A2, Homo sapiens, UniProt P23975); ligand displacement, radioligand; cell membranes).
`CC1=NCCc2c1[nH]c1cc(O)ccc21` has a pIC50 of 4.46 (Tyrosine-protein phosphatase non-receptor type 12 (PTPN12, Homo sapiens, UniProt Q05209); enzyme activity, inhibitor, fluorescence).
`[O]=[V]([OH])([OH])[OH]` has a pIC50 of 1.40 (Tyrosyl-DNA phosphodiesterase 2 (TDP2, Homo sapiens, UniProt O95551); enzyme activity, inhibitor, absorbance).
`[O-]/[N+](=C\c1ccc2cccc(O)c2n1)Cc1ccccc1` gave a pKi of 8.37 (BCHE; enzyme activity, inhibitor; pH 7).
For `CNC1CC(c2ccc(Cl)c(Cl)c2)c2ccccc21` (stereo not drawn), the pIC50 was 5.14 (TPR; enzyme activity, inhibitor, absorbance).
With `CC(C)C(Nc1nc(Cl)nc2c1ncn2[C@H]1[C@H](O)[C@H](O)[C@]2(CO)C[C@H]12)C(C)C` the pKi was under 5.20 (Muscarinic acetylcholine receptor M5 (CHRM5, Homo sapiens, UniProt P08912); ligand displacement, radioligand).
`C/C=C1\NC(=O)[C@@H](NC(=O)[C@@H](NC(=O)C/C(=C/Cl)CC)C(C)C)[C@@H](C)OC(=O)[C@H](C(C)C)NC(=O)[C@H](Cc2ccc(O)cc2)N(C)C(=O)[C@H](Cc2ccccc2)N2C(=O)[C@H](CC[C@H]2O)NC1=O` gave a pIC50 of under 5.30 (Proteinase K (PROK, Engyodontium album, UniProt P06873); enzyme activity, inhibitor, fluorescence).
`C=CCn1c2cc(OC(=O)CCCCN3CCN(Cc4ccccc4C(F)(F)F)CC3)ccc2c2ccnc(C)c21` has a pIC50 of 6.45 (BCHE; enzyme activity, inhibitor, Ellman).
`O=C(Nc1cccc(-c2ccn3c(CC4CC4)nnc3c2C(F)(F)F)c1)c1ccc(S(=O)(=O)F)cc1` has a pEC50 of under 4.30 (Metabotropic glutamate receptor 3 (GRM3, Homo sapiens, UniProt Q14832); calcium signal, agonist).
For `O=c1c2ccccc2[se]n1-c1ccccc1`, the pIC50 was 5.87 (TPR; enzyme activity, inhibitor, absorbance).
For `Cn1cc(-c2cccc(N3CCc4c(sc5c4CC(C)(C)C5)C3=O)c2CO)cc(Nc2ccncn2)c1=O`, the pKi was under 5.95 (Tyrosine-protein kinase Fgr (FGR, Homo sapiens, UniProt P09769); enzyme activity, inhibitor, FRET).
The pKi of `C[C@H]1COC2=C1C(=O)C(=O)c1c2ccc2c1CCCC2(C)C` is reported as under 4.00 (BCHE; enzyme activity, inhibitor).
The pKi of `CC(=O)Nc1ccc(O)cc1` is reported as under 3.00 (Ribosyldihydronicotinamide dehydrogenase [quinone] (NQO2, Homo sapiens, UniProt P16083); enzyme activity, inhibitor).
